Data as given in ChEMBL document CHEMBL1909525, “Synthesis and anticonvulsant activity of novel 2,6-diketopiperazine derivatives. Part 1: perhydropyrrole[1,2-a]pyrazines” (Eur J Med Chem, 2011).
Activity calls are given as the source filed them. No cut-off for these calls is given here.

How the values were obtained:
Mus musculus [1] = assay: Neurotoxicity in albino Carworth Farms No.1 mouse assessed as motor impairment at 30 mg/kg, ip after 0.5 hrs by rotarod test; type: toxicity, organism-based; design: dose 30 mg/kg, route intraperitoneal; conditions: in vivo
Outline: (§1)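 Rotorod neurotoxicity in mice at 6 r.p.m. Compound given i.p. (30, 100, 300 mg/kg) in 0.5% methylcellulose; tested at 30 min and 4 h. Impairment is inability to keep equilibrium on the rod for a given time; scored as impaired/tested.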

Mus musculus [2] = assay: Neurotoxicity in albino Carworth Farms No.1 mouse assessed as motor impairment at 100 mg/kg, ip after 0.5 hrs by rotarod test; type: toxicity, organism-based; design: dose 100 mg/kg, route intraperitoneal; conditions: in vivo; outline: as §1
Mus musculus [3] = assay: Neurotoxicity in albino Carworth Farms No.1 mouse assessed as motor impairment at 300 mg/kg, ip after 0.5 hrs by rotarod test; type: toxicity, organism-based; design: dose 300 mg/kg, route intraperitoneal; conditions: in vivo; outline: as §1
Mus musculus [4] = assay: Toxicity in albino Carworth Farms No.1 mouse assessed as death following tonic extension at 300 mg/kg, ip after 0.5 hrs by rotarod test; type: organism-based; design: dose 300 mg/kg, route intraperitoneal; conditions: in vivo
Outline: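 Mice (18–25 g) were given 30, 100 or 300 mg/kg i.p. in 0.5% (v/v) aqueous methylcellulose. Neurotoxicity was checked on a 6 r.p.m. rotorod 30 min and 4 h after dosing and scored as inability to keep equilibrium. Death following tonic extension and sedation were recorded as observations (number of animals/number tested).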

Mus musculus [5] = assay: Anticonvulsant activity in albino Carworth Farms No.1 mouse assessed as protection against subcutaneous metrazol-induced seizure at 30 mg/kg, ip after 0.5 hrs; type: functional, organism-based; design: dose 30 mg/kg
Outline: (§2)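 Mouse scMET test. Compound given i.p. (30, 100 or 300 mg/kg) in 0.5% methylcellulose. Pentylenetetrazole 85 mg/kg (CD97) given s.c. at 0.5 or 4 h, then mice observed for 30 min. Protection is absence of clonic spasms; scored as protected/tested.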

Mus musculus [6] = assay: Anticonvulsant activity in albino Carworth Farms No.1 mouse assessed as protection against subcutaneous metrazol-induced seizure at 30 mg/kg, ip after 4 hrs; type: functional, organism-based; design: dose 30 mg/kg; outline: as §2
Mus musculus [7] = assay: Anticonvulsant activity in albino Carworth Farms No.1 mouse assessed as protection against subcutaneous metrazol-induced seizure at 100 mg/kg, ip after 0.5 hrs; type: functional, organism-based; design: dose 100 mg/kg; outline: as §2
Mus musculus [8] = assay: Anticonvulsant activity in albino Carworth Farms No.1 mouse assessed as protection against subcutaneous metrazol-induced seizure at 100 mg/kg, ip after 4 hrs; type: functional, organism-based; design: dose 100 mg/kg; outline: as §2
Mus musculus [9] = assay: Anticonvulsant activity in albino Carworth Farms No.1 mouse assessed as protection against subcutaneous metrazol-induced seizure at 300 mg/kg, ip after 0.5 hrs; type: functional, organism-based; design: dose 300 mg/kg; outline: as §2
Mus musculus [10] = assay: Anticonvulsant activity in albino Carworth Farms No.1 mouse assessed as protection against subcutaneous metrazol-induced seizure at 300 mg/kg, ip after 4 hrs; type: functional, organism-based; design: dose 300 mg/kg; outline: as §2
Mus musculus [11] = assay: Toxicity in albino Carworth Farms No.1 mouse subcutaneous metrazol-induced seizure model assessed as myoclonic jerk at 300 mg/kg, ip after 0.5 hrs; type: organism-based; design: dose 300 mg/kg; conditions: in vivo, sc
Mus musculus [12] = assay: Anticonvulsant activity in albino Carworth Farms No.1 mouse assessed as protection against maximal electroshock-induced seizure at 30 mg/kg, ip after 0.5 hrs; type: functional, organism-based; design: dose 30 mg/kg
Outline: (§3)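 Mouse MES test with compound given i.p. (30, 100 or 300 mg/kg) in 0.5% methylcellulose; tested at 0.5 and 4 h. Corneal stimulus of 50 mA at 60 Hz for 0.2 s, electrodes primed with 0.5% butacaine in 0.9% NaCl. Protection is abolition of hindlimb tonic extension; scored as protected/tested.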

Mus musculus [13] = assay: Anticonvulsant activity in albino Carworth Farms No.1 mouse assessed as protection against maximal electroshock-induced seizure at 30 mg/kg, ip after 4 hrs; type: functional, organism-based; design: dose 30 mg/kg; outline: as §3
Mus musculus [14] = assay: Anticonvulsant activity in albino Carworth Farms No.1 mouse assessed as protection against maximal electroshock-induced seizure at 100 mg/kg, ip after 0.5 hrs; type: functional, organism-based; design: dose 100 mg/kg; outline: as §3
Mus musculus [15] = assay: Anticonvulsant activity in albino Carworth Farms No.1 mouse assessed as protection against maximal electroshock-induced seizure at 100 mg/kg, ip after 4 hrs; type: functional, organism-based; design: dose 100 mg/kg; outline: as §3
Mus musculus [16] = assay: Anticonvulsant activity in albino Carworth Farms No.1 mouse assessed as protection against maximal electroshock-induced seizure at 300 mg/kg, ip after 0.5 hrs; type: functional, organism-based; design: dose 300 mg/kg; outline: as §3
Mus musculus [17] = assay: Anticonvulsant activity in albino Carworth Farms No.1 mouse assessed as protection against maximal electroshock-induced seizure at 300 mg/kg, ip after 4 hrs; type: functional, organism-based; design: dose 300 mg/kg; outline: as §3
Mus musculus [18] = assay: Neurotoxicity in albino Carworth Farms No.1 mouse assessed as motor impairment at 30 mg/kg, ip after 4 hrs by rotarod test; type: toxicity, organism-based; design: dose 30 mg/kg, route intraperitoneal; conditions: in vivo; outline: as §1
Mus musculus [19] = assay: Neurotoxicity in albino Carworth Farms No.1 mouse assessed as motor impairment at 300 mg/kg, ip after 4 hrs by rotarod test; type: toxicity, organism-based; design: dose 300 mg/kg, route intraperitoneal; conditions: in vivo; outline: as §1
Mus musculus [20] = assay: Anticonvulsant activity in ip dosed albino Carworth Farms No.1 mouse assessed as protection against maximal electroshock-induced seizure after 0.25 hrs; type: functional; conditions: albino Carworth Farms No.1, ip
Outline: (§4)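 Mouse quantification at the time of peak effect, compound given i.p. in 0.5% methylcellulose. Groups of at least eight mice received varied doses until at least two points fell between 100 and 0% response. ED50 (MES, scMET) and TD50 (rotorod) with 95% CI by probit analysis (Finney). PI = TD50/ED50 MES.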

Mus musculus [21] = assay: Anticonvulsant activity in ip dosed albino Carworth Farms No.1 mouse assessed as protection against subcutaneous metrazol-induced seizure after 0.25 hrs; type: functional; conditions: albino Carworth Farms No.1, 0.25 h; outline: as §4
[22] = Neurotoxicity in ip dosed albino Carworth Farms No.1 mouse assessed as motor impairment after 0.25 hrs by rotarod test; type: toxicity, organism-based; conditions: Carworth Farms No.1 (albino), in vivo
Outline: (§5)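 Mouse quantification at the time of peak effect, compound given i.p. in 0.5% methylcellulose. Groups of at least eight mice received varied doses until at least two points fell between 100 and 0% response. PI = TD50/ED50 MES.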

Mus musculus [23] = species on record: Mus musculus; assay: Protective index, ratio of TD50 for albino Carworth Farms No.1 mouse to ED50 for albino Carworth Farms No.1 mouse by maximal electroshock-induced seizure test; type: functional; outline: as §5
Mus musculus [24] = assay: Anticonvulsant activity in ip dosed albino Carworth Farms No.1 mouse assessed as time needs to show peak effect for protection against maximal electroshock-induced seizure; type: functional
Rattus norvegicus [25] = assay: Toxicity in albino Sprague-Dawley rat pilocarpine-induced status epilepticus model assessed as change in body weight in protected rat at 600 mg/kg, ip measured after 24 hrs of time from first stage 3 seizures; type: organism-based; design: dose 600 mg/kg, route intraperitoneal; conditions: in vivo
Outline: (§6)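 Pilocarpine-induced status prevention in male albino Sprague-Dawley rats (150–180 g). Compound given i.p. and followed by a pilocarpine challenge. Animals were sorted as protected or non-protected, and average body weight change (g) ± S.E.M. was recorded for each group.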

Rattus norvegicus [26] = assay: Toxicity in albino Sprague-Dawley rat pilocarpine-induced status epilepticus model assessed as change in body weight in non-protected rat at 600 mg/kg, ip measured after 24 hrs of time from first stage 3 seizures; type: organism-based; design: dose 600 mg/kg, route intraperitoneal; conditions: in vivo; outline: as §6
Rattus norvegicus [27] = assay: Anticonvulsant activity in albino Sprague-Dawley rat assessed as protection against pilocarpine-induced status epilepticus at 600 mg/kg, ip measured after time from first stage 3 seizures; type: functional, organism-based; design: dose 600 mg/kg
Outline: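 Male albino Sprague-Dawley rats (150–180 g) given compound i.p., then a pilocarpine challenge dose immediately (0 min) or 30 min after treatment. Outcome scored as protection or no protection from epileptic seizures, reported as number protected/number tested.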

| SMILES | Activity (Mus musculus [1]) | Activity (Mus musculus [2]) | Activity (Mus musculus [3]) | Activity (Mus musculus [5]) | Activity (Mus musculus [6]) | Activity (Mus musculus [7]) | Activity (Mus musculus [8]) | Activity (Mus musculus [9]) | Activity (Mus musculus [10]) | Activity (Mus musculus [12]) | Activity (Mus musculus [13]) | Activity (Mus musculus [14]) | Activity (Mus musculus [15]) | Activity (Mus musculus [16]) | Activity (Mus musculus [17]) | Activity (Mus musculus [18]) | Activity (Mus musculus [19]) | other results |
| --- | --- | --- | --- | --- | --- | --- | --- | --- | --- | --- | --- | --- | --- | --- | --- | --- | --- | --- |
| Cl.O=C1CN2CCC[C@H]2C(=O)N1CCc1ccccc1 | Non-toxic | Non-toxic | Toxic | inactive | inactive | inactive | inactive | Active | inactive | inactive | inactive | inactive | inactive | Active | Active | Non-toxic | Non-toxic | Activity (Mus musculus [4]): Toxic; Activity (Mus musculus [11]): Toxic |
| Cl.O=C1[C@H](c2ccccc2)N2CCC[C@H]2C(=O)N1CCc1ccccc1 | Non-toxic | Non-toxic | Non-toxic | inactive | inactive | inactive | inactive | inactive | inactive | inactive | inactive | Active | inactive | Active | Active | Non-toxic | Non-toxic | ED50 (Mus musculus [20]): 80.6 mg/kg; ED50 (Mus musculus [21]): > 200 mg/kg; TD50 at 0.25 h [22]: 178 mg/kg; Ratio TD50/ED50 (Mus musculus [23]): 2.2; Time (Mus musculus [24]): 0.25 h; Activity (Rattus norvegicus [25]): -10 g; Activity (Rattus norvegicus [26]): -18.8 g; Activity (Rattus norvegicus [27]): inactive |
